Key:
NALM16 cells = assay: St. Jude cancer cell line panel, NALM16; type: cell-based, human; conditions: ALL cell line; confidence intervals in parentheses; NA: not active
Outline: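 Human ALL line NALM16, derived from the peripheral blood of a child at relapse in 1977. Carries a near-haploid karyotype. Tested in a St. Jude screening panel alongside three other ALL lines, one lymphoma line and mouse choroid plexus carcinoma CPC300 cells.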

RAJI cells = assay: St. Jude cancer cell line panel, RAJI; type: cell-based; conditions: Burkitt's lymphoma; confidence intervals in parentheses; NA: not active
Outline: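 RAJI Burkitt's lymphoma cells, FAB L3 subtype, served as the panel's single lymphoma line. Screened together with four ALL lines and mouse CPC300 choroid plexus carcinoma cells at St. Jude.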

REH cells = assay: St. Jude cancer cell line panel, REH; type: cell-based, human; conditions: precursor B-cell ALL; confidence intervals in parentheses; NA: not active
Outline: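 REH: patient-derived precursor B-cell ALL line that expresses only wild-type MLL and wild-type AF4. Screened in a St. Jude panel with other ALL lines, a lymphoma line and mouse CPC300 cells.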

CSc1ccc(/C=C2/C(C)=C(CC(=O)NCCN(C)C)c3cc(F)ccc32)cc1 [SSA, sulindac sulfide amide]
no activity: EC50 NALM16 (NALM16 cells) | EC50 RAJI (RAJI cells) | EC50 REH (REH cells)

Source: article PMC6081960 (Bioorganic & medicinal chemistry letters, 2018)
